Laboratory results as given in ChEMBL document CHEMBL1147254, “New bioactive polyphenols from Theobroma grandiflorum ("cupuaçu")” (J Nat Prod, 2003).
pIC50: −log10 of the molar value.

Assays:
[1] = tested on: Radical scavenging activity; assay: Antioxidant activity assessed as DPPH radical scavenging activity after 30 mins; format: functional
Procedure, shortened: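 Test samples in DMSO were mixed with a 300 µM ethanolic DPPH solution and incubated at 37 °C.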

HCT-116 = assay: Cytotoxicity against human HCT116 cells after 72 hrs by MTT assay; format: functional, cell-based; conditions: HCT-116, 72 h
Procedure, shortened: (§1)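 About 30 000 cells per well were seeded in 96-well plates, and the medium was replaced once cultures reached 40% confluence.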

SW480 = assay: Cytotoxicity against human SW480 cells after 72 hrs by MTT assay; format: functional, cell-based; conditions: SW480, 72 h; procedure, shortened: as §1

O=C(O)[C@H]1O[C@@H](Oc2c(O)cc(O)c3c(=O)cc(-c4ccc(O)cc4)oc23)[C@H](O)[C@@H](O)[C@@H]1O
pIC50 [1]: 4.17

COC(=O)[C@H]1O[C@@H](Oc2c(O)cc(O)c3c(=O)cc(-c4ccc(O)cc4)oc23)[C@H](O)[C@@H](O)[C@@H]1O
pIC50 [1]: 4.16

COC(=O)[C@H]1O[C@@H](Oc2c(-c3ccc(O)c(O)c3)oc3cc(O)cc(O)c3c2=O)[C@H](O)[C@@H](O)[C@@H]1O
pIC50 [1]: 4.38

O=C(O)[C@H]1O[C@@H](Oc2c(O)cc(O)c3c(=O)cc(-c4ccc(O)c(O)c4)oc23)[C@H](O)[C@@H](O)[C@@H]1O
pIC50 [1]: 4.24

Oc1cc(O)c2c(c1)O[C@H](c1ccc(O)c(O)c1)[C@H](O)C2 [(-)-EPICATECHIN]
pIC50 [1]: 4.31

Oc1cc(O)c2c(c1)O[C@H](c1ccc(O)c(O)c1)[C@@H](O)C2 [CIANIDANOL]
pIC50 [1]: 4.31

O=c1c(O)c(-c2ccc(O)cc2)oc2cc(O)cc(O)c12 [KAEMPFEROL]
pIC50 [1]: 4.05

O=C(O)[C@H]1O[C@@H](Oc2c(-c3ccc(O)c(O)c3)oc3cc(O)cc(O)c3c2=O)[C@H](O)[C@@H](O)[C@@H]1O [QUERCETIN GLUCURONIDE]
pIC50 [1]: 4.35

O=c1c(O)c(-c2ccc(O)c(O)c2)oc2cc(O)cc(O)c12 [QUERCETIN]
pIC50 [1]: 4.40

O=C(O)[C@H]1O[C@@H](Oc2c(O)cc(O)c3c(=O)cc(-c4ccc(O)c(O)c4)oc23)[C@H](O)[C@@H](OS(=O)(=O)O)[C@@H]1O [THEOGRANDIN II]
pIC50 [1]: 3.92 | pIC50 (HCT-116): 3.84 | pIC50 (SW480): 3.90

O=C(O)[C@H]1O[C@@H](Oc2c(O)cc(O)c3c(=O)cc(-c4ccc(O)cc4)oc23)[C@H](O)[C@@H](OS(=O)(=O)O)[C@@H]1O [THEOGRANDIN I]
pIC50 [1]: 3.47 | pIC50 (HCT-116): 3.69 | pIC50 (SW480): 3.79
